Data as given in ChEMBL document CHEMBL3860038, “Discovery of (R,E)-N-(7-Chloro-1-(1-[4-(dimethylamino)but-2-enoyl]azepan-3-yl)-1H-benzo[d]imidazol-2-yl)-2-methylisonicotinamide (EGF816), a Novel, Potent, and WT Sparing Covalent Inhibitor of Oncogenic (L858R, ex19del) and Resistant (T790M) EGFR Mutants for the Treatment of EGFR Mutant …” (J Med Chem, 2016).

Key:
[1] = tested on: Mus musculus; assay: Toxicity in human NCI-H1975 cells xenografted Foxn1 nude mouse assessed as change in body weight at 25 mg/kg, po qd for 5 days (reference value: […]); type: organism-based; settings: in vivo, 120 h
[2] = Time duration during which free plasma concentration stays above in-vitro IC50 level in human NCI-H1975 cells xenografted Foxn1 nude mouse at 25 mg/kg, po qd for 5 days; type: ADME, organism-based; settings: in vivo, 120 h
In short: (§1)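 H1975 xenografts in Foxn1 nude mice, oral dosing once daily for 5 days. Plasma sampled after the last dose on day 5, at 30 min, 3 h, 7 h and 24 h. Free drug exposure was compared with in vitro cellular IC50 across the dosing interval.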

[3] = Antitumor activity against human NCI-H1975 cells xenografted in Foxn1 nude mouse assessed as reduction in tumor volume at 25 mg/kg, po qd for 5 days relative to untreated control; type: functional
In short: (§2)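 Female Foxn1 nude mice, H1975 cells inoculated subcutaneously. Randomized into groups once tumors reached 150−200 mm³, then dosed by oral gavage once daily for 5 days in 0.5% MC/0.5% Tween80 suspension (10 μL/g). Tumor volumes by caliper, (length × width × width)/2. %T/C = 100 × ΔT/ΔC, or % regression = 100 × ΔT/T_initial when ΔT < 0. Body weight recorded daily.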

[4] = Glutathione reactivity assessed as GSH adduct formation incubated for 1 hr using 10 mM glutathione
In short: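 Compound incubated 1 h with 10 mM glutathione; GSH adduct formation measured.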

[5] = biological target: T1, Epidermal growth factor receptor (Homo sapiens, UniProt P00533, L858R/T790M); assay: Inhibition of N-terminal 6x-HIS-tagged human recombinant EGFR (696 to 1022 residues) L858R/T790M mutant expressed in Sf9 cells pre-incubated for 0 mins followed by 1 mM ATP addition by HTRF assay
T1 sequence (P00533 25-1210 T790M/L858R limits assumed): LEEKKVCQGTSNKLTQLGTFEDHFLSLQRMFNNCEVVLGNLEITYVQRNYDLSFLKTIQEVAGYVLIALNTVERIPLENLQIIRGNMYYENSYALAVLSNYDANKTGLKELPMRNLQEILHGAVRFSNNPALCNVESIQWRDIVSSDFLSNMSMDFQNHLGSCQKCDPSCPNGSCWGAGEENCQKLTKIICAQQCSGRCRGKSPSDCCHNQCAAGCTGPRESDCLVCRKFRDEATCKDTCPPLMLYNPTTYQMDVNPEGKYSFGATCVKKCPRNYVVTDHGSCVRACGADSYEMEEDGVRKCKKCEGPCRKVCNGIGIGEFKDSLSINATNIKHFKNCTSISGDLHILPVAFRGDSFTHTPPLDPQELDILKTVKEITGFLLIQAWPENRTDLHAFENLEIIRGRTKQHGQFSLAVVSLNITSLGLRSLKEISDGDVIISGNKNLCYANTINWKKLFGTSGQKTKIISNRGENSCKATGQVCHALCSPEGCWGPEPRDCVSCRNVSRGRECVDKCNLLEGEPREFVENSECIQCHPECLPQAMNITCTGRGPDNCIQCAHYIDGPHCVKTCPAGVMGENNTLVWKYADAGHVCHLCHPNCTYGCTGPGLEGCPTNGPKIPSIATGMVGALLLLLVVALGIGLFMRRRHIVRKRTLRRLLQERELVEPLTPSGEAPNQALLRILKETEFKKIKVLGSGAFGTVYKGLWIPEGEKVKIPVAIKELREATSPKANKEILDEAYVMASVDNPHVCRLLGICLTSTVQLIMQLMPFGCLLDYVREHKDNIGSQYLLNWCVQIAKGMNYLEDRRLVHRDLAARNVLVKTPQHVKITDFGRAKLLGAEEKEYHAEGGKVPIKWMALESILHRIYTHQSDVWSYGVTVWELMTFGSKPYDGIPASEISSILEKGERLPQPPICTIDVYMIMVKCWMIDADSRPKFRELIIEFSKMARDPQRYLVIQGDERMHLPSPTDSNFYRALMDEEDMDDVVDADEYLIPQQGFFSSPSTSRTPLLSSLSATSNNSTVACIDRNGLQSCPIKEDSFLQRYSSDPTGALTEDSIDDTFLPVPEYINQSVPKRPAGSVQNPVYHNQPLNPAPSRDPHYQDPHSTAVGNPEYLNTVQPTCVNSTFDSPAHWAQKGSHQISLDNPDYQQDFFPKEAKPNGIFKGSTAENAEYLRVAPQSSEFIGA
In short: (§3)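 HTRF kinase assay on the EGFR L858R-T790M kinase domain at 1 mM ATP. Compound with either no preincubation or a 90 min enzyme/compound preincubation.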

[6] = biological target: T2, Epidermal growth factor receptor (Homo sapiens, UniProt P00533, L858R); assay: Inhibition of EGFR L858R mutant (unknown origin) phosphorylation expressed in mouse NIH/3T3 cells incubated for 3 hrs by ELISA method; type: cell-based
T2 sequence (P00533 25-1210 L858R limits assumed): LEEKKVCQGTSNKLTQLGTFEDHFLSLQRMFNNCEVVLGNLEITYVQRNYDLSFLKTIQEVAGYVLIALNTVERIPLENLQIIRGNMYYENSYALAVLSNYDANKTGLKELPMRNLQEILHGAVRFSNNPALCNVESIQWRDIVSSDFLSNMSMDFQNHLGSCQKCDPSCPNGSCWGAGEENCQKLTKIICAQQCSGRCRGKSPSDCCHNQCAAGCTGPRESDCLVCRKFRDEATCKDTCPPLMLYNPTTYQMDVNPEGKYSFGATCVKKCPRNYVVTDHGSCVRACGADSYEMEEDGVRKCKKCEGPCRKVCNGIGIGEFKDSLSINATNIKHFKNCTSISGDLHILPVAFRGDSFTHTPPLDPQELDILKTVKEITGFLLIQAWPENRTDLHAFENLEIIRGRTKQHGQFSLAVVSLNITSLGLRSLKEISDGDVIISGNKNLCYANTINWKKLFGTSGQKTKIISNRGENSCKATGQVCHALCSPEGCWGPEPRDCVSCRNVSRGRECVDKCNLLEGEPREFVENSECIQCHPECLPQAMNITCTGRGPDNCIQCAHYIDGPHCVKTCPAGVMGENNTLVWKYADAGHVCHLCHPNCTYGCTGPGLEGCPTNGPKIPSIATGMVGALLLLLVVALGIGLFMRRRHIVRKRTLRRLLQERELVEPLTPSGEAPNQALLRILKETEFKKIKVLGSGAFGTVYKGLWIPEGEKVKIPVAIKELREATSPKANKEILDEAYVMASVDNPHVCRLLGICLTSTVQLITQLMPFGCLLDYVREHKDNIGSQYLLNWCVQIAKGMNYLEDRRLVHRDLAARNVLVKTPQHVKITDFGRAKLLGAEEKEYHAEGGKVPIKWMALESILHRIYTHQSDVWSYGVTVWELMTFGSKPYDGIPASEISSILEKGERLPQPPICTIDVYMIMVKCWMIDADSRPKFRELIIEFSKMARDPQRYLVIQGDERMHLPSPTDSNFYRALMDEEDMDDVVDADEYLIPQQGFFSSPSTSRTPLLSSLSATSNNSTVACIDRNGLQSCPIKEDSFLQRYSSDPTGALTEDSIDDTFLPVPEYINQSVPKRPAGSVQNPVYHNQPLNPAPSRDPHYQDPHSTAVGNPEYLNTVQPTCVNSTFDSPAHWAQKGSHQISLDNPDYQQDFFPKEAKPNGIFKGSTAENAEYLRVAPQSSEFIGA
In short: (§4)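 Engineered NIH-3T3 cells expressing L858R-T790M, L858R or WT EGFR. 3 h compound treatment, then cellular phospho-EGFR target modulation read-out. IC50 averaged from at least duplicates.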

[7] = biological target: T1, Epidermal growth factor receptor; assay: Inhibition of N-terminal 6x-HIS-tagged human recombinant EGFR (696 to 1022 residues) L858R/T790M mutant expressed in Sf9 cells pre-incubated for 90 mins followed by 1 mM ATP addition by HTRF assay; in short: as §3
[8] = biological target: T1, Epidermal growth factor receptor; assay: Inhibition of EGFR L858R/T790M mutant (unknown origin) phosphorylation expressed in mouse NIH/3T3 cells incubated for 3 hrs by ELISA method; type: cell-based; in short: as §4
[9] = biological target: T3, Epidermal growth factor receptor (Homo sapiens, UniProt P00533); assay: Inhibition of wild type human EGFR phosphorylation expressed in mouse NIH/3T3 cells incubated for 3 hrs by ELISA method; type: cell-based; in short: as §4
T3 sequence (P00533 whole entry): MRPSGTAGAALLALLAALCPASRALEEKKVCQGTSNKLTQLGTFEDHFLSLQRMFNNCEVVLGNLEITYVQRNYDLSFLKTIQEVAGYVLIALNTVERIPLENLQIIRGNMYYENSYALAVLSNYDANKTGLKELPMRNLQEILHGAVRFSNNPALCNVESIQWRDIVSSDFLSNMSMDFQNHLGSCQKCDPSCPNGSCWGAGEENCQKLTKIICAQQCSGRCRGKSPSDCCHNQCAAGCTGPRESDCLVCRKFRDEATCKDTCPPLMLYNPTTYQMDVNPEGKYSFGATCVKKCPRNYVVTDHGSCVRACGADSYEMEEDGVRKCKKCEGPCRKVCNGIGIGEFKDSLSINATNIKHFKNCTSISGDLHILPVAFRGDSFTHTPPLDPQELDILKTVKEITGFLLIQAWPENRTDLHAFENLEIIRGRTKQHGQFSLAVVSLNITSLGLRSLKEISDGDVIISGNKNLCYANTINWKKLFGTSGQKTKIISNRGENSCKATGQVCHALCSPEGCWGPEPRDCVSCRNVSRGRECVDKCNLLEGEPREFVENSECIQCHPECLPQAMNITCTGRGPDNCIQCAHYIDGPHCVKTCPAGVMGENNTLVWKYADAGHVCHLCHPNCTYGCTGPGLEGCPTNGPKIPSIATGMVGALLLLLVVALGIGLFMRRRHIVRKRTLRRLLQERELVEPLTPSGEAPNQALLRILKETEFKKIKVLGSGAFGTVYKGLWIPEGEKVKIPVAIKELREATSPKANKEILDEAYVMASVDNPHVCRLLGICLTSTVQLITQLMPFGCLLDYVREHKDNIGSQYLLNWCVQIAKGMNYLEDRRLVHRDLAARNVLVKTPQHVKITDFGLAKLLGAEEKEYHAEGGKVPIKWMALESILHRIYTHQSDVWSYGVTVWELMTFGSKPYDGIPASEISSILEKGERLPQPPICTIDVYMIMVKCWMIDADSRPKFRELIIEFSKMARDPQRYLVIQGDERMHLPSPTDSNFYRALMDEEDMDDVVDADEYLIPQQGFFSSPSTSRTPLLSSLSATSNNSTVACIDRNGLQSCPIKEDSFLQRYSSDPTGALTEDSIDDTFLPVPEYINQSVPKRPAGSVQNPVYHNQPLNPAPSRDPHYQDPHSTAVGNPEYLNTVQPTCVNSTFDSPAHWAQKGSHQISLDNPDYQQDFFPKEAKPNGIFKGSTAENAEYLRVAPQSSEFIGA

[10] = Antitumor activity against human NCI-H1975 cells xenografted in Foxn1 nude mouse assessed as reduction in tumor volume at 20 mg/kg, po qd for 5 days relative to untreated control; type: functional; in short: as §2
[11] = biological target: T3, Epidermal growth factor receptor; assay: Inhibition of wild type EGFR phosphorylation in human HaCaT cells incubated for 3 hrs by ELISA method; type: cell-based
[12] = biological target: Cytochrome P450 2C9 (Homo sapiens, UniProt P11712); assay: Inhibition of CYP2C9 (unknown origin); type: ADME
Cytochrome P450 2C9, sequence (P11712 whole entry): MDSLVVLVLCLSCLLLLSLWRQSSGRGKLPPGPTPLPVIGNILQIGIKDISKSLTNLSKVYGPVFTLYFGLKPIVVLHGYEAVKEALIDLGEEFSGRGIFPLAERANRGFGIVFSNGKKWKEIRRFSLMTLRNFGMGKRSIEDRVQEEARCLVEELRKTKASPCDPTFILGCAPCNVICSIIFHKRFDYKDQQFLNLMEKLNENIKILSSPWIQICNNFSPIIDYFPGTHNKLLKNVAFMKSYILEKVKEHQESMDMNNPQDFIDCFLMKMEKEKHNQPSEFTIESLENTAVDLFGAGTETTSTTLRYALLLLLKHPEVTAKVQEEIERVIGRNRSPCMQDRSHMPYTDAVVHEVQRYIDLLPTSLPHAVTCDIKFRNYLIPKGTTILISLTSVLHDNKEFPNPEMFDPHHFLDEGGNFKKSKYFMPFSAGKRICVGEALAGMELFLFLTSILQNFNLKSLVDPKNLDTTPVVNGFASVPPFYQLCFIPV

[13] = Time duration during which free plasma concentration stays above in-vitro IC50 level in human NCI-H1975 cells xenografted Foxn1 nude mouse at 20 mg/kg, po qd for 5 days; type: ADME, organism-based; settings: in vivo, 120 h; in short: as §1
[14] = tested on: Mus musculus; assay: Toxicity in human NCI-H1975 cells xenografted Foxn1 nude mouse assessed as change in body weight at 50 mg/kg, po qd for 5 days (reference value: […]); type: organism-based; settings: in vivo, 120 h
[15] = Oral bioavailability in balb/c mouse at 20 mg/kg by liquid chromatography-tandem mass spectrometry; type: ADME, organism-based; settings: in vivo
In short: (§5)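 Rodent PK in male balb/c mice and male Wistar rats; plasma drug levels by LC-MS/MS. Mouse oral dosing at 20 mg/kg, with compounds given as a 0.5% methylcellulose/0.5% Tween 80 suspension or as solutions (PEG300/D5W, or ethanol/PEG300 with Solutol or D5W), depending on compound.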

[16] = tested on: Mus musculus; assay: Toxicity in human NCI-H1975 cells xenografted Foxn1 nude mouse assessed as change in body weight at 20 mg/kg, po qd for 5 days (reference value: […]); type: organism-based; settings: in vivo, 120 h
[17] = AUC in balb/c mouse at 20 mg/kg, po by liquid chromatography-tandem mass spectrometry; type: ADME, organism-based; settings: in vivo; in short: as §5
[18] = Clearance in balb/c mouse at 5 mg/kg, iv by liquid chromatography-tandem mass spectrometry; type: ADME, organism-based; settings: in vivo; in short: as §5
[19] = Intrinsic clearance in human liver microsomes; type: ADME; settings: read-out: CLH
[20] = Aqueous solubility of the compound at pH 6.8; type: physicochemical
[21] = Antitumor activity against human NCI-H1975 cells xenografted in Foxn1 nude mouse assessed as reduction in tumor volume at 50 mg/kg, po qd for 5 days relative to untreated control; type: functional; in short: as §2
[22] = biological target: T2, Epidermal growth factor receptor; assay: Inhibition of EGFR L858R mutant phosphorylation in human patient derived H3255 cells incubated for 3 hrs by ELISA method; type: cell-based
[23] = biological target: Cytochrome P450 3A4 (Homo sapiens, UniProt P08684); assay: Inhibition of CYP3A4 (unknown origin); type: ADME
Cytochrome P450 3A4, sequence (P08684 whole entry): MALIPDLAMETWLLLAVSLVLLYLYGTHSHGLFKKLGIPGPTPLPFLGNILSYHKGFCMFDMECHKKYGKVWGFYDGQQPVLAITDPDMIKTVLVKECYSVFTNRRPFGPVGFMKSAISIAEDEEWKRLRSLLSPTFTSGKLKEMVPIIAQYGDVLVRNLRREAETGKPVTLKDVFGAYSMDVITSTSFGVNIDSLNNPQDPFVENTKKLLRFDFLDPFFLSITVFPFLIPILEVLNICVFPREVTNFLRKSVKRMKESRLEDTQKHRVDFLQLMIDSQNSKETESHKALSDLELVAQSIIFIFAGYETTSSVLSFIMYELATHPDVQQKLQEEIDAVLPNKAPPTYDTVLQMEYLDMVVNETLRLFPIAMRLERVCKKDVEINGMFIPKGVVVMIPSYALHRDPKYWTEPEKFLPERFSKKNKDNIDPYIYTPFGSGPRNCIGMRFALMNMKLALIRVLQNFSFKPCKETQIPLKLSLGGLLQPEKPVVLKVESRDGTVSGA

[24] = Intrinsic clearance in mouse liver microsomes; type: ADME; settings: read-out: CLH
[25] = Inhibition of EGFR E746 to A750 deletion mutant phosphorylation in human patient derived HCC827 cells incubated for 3 hrs by ELISA method; type: cell-based; settings: HCC827, 3 h
In short: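 HCC827 cells plated at 7500/well in 5% FBS/RPMI and left overnight at 37 °C. Then 3 h with a 12-point compound dilution series, no EGF stimulation. Lysed in Triton/protease/phosphatase-inhibitor buffer. Phospho-EGFR (Y1173) read by sandwich ELISA: anti-EGFR capture, anti-phospho-EGFR, anti-rabbit-HRP, chemiluminescence. IC50 from at least duplicates.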

[26] = biological target: T1, Epidermal growth factor receptor; assay: Inhibition of EGFR L858R/T790M mutant phosphorylation in human patient derived H1975 cells incubated for 3 hrs by ELISA method; type: cell-based
[27] = biological target: Cytochrome P450 2D6 (Homo sapiens, UniProt P10635); assay: Inhibition of CYP2D6 (unknown origin); type: ADME
Cytochrome P450 2D6, sequence (P10635 whole entry, the tested form may be a part): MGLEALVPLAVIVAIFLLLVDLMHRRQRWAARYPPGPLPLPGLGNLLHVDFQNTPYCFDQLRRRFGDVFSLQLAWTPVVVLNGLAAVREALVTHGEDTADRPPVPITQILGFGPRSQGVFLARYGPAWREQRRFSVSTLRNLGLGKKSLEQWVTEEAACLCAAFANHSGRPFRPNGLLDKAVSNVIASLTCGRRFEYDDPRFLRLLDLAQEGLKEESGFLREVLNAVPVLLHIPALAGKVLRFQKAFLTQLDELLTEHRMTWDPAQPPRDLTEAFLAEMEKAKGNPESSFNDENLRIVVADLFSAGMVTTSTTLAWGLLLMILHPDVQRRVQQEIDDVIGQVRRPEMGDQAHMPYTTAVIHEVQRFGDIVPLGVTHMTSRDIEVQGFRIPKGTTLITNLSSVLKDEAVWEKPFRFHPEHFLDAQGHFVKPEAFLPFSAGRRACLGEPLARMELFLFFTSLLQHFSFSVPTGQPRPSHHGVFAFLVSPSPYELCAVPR

[28] = biological target: T3, Epidermal growth factor receptor; assay: Inhibition of N-terminal 6x-HIS-tagged wild type human recombinant EGFR (696 to 1022 residues) expressed in Sf9 cells pre-incubated for 90 mins followed by 10 uM ATP addition by HTRF assay
[29] = biological target: T2, Epidermal growth factor receptor; assay: Inhibition of N-terminal 6x-HIS-tagged human recombinant EGFR (696 to 1022 residues) L858R mutant expressed in Sf9 cells pre-incubated for 90 mins followed by 10 uM ATP addition by HTRF assay
[30] = biological target: T1, Epidermal growth factor receptor; assay: Inhibition of N-terminal 6x-HIS-tagged human recombinant EGFR (696 to 1022 residues) L858R/T790M mutant expressed in Sf9 cells pre-incubated for 90 mins followed by 10 uM ATP addition by HTRF assay

CN(C)C/C=C/C(=O)Nc1cc2c(Nc3ccc(F)c(Cl)c3)ncnc2cc1O[C@H]1CCOC1 [AFATINIB]
Activity [1]: -2.4%
Time [2]: <= 14 hr
T/C [3]: 38%
Drug metabolism [4]: 60%

C=CC(=O)N[C@@H]1CCC[C@@H](n2c(NC(=O)c3cccc(C(F)(F)F)c3)nc3cc(C)ccc32)C1 (racemic)
IC50 [5]: > 50000 nM
IC50 [6]: > 3720 nM
IC50 [7]: 60 nM
IC50 [8]: 409 nM
IC50 [9]: > 10000 nM

Cc1cc(C(=O)Nc2nc3cccc(Cl)c3n2[C@@H]2CCCCN(C(=O)/C=C/CN(C)C)C2)ccn1
Drug metabolism [4]: < 5%

C=CC(=O)N[C@@H]1CCCC[C@H]1n1c(NC(=O)c2cccc(C(F)(F)F)c2)nc2cc(C)ccc21 (racemic)
IC50 [5]: > 50000 nM
IC50 [7]: > 50000 nM

Cc1cc(C(=O)Nc2nc3cccc(C)c3n2[C@@H]2CCCCN(C(=O)/C=C/CN(C)C)C2)ccn1
T/C [10]: -6%
IC50 [11]: 68 nM
IC50 [12]: > 25000 nM
Time [13]: <= 14 hr
Activity [14]: -5%
bioavailability [15]: 34%
Activity [16]: -1.1%
AUC [17]: 3.53 µM·h
clearance [18]: 68.5 mL/min/kg
microsomal CLint [19]: 26 µL/min/mg
solubility [20]: > 175 µM
T/C [21]: -65%
Drug metabolism [4]: < 5%
IC50 [22]: 3.05 nM
IC50 [23]: > 25000 nM
microsomal CLint [24]: 62 µL/min/mg
IC50 [25]: 1.01 nM
IC50 [26]: 2.11 nM
IC50 [27]: > 25000 nM

Cc1ccc2c(c1)nc(NC(=O)c1cccc(C(F)(F)F)c1)n2[C@H]1CC[C@H](O)CC1
IC50 [28]: > 11800 nM
IC50 [29]: > 8480 nM
IC50 [30]: 140 nM

C=CC(=O)N1CCC(n2c(NC(=O)c3cccc(C(F)(F)F)c3)nc3cc(C)ccc32)CC1
IC50 [5]: > 37700 nM
IC50 [7]: 16500 nM

C=CC(=O)N1CCCC(n2c(NC(=O)c3cccc(C(F)(F)F)c3)nc3cc(C)ccc32)CC1 (stereo not given)
IC50 [5]: > 50000 nM
IC50 [7]: > 50000 nM

CCOCc1ccc2c(c1)nc(NC(=O)c1cccc(C(F)(F)F)c1)n2[C@H]1CC[C@H](O)CC1
IC50 [28]: > 42000 nM
IC50 [29]: 2080 nM
IC50 [30]: 470 nM

C=CC(=O)NCCn1c(NC(=O)c2cccc(C(F)(F)F)c2)nc2cc(C)ccc21
IC50 [5]: > 50000 nM
IC50 [7]: > 50000 nM

C=CC(=O)N1CCC(n2c(NC(=O)c3cccc(C(F)(F)F)c3)nc3cc(C)ccc32)C1 (stereo not given)
IC50 [5]: > 50000 nM
IC50 [7]: > 50000 nM

C=CC(=O)Nc1cccc(-n2c(NC(=O)c3cccc(C(F)(F)F)c3)nc3cc(C)ccc32)c1
IC50 [5]: > 50000 nM
IC50 [7]: 4 nM
IC50 [22]: 1040 nM
IC50 [25]: 272 nM
IC50 [26]: 135 nM

Cc1cccc2nc(NC(=O)c3cccc(C(F)(F)F)c3)n([C@H]3CC[C@H](O)CC3)c12
IC50 [28]: 5270 nM
IC50 [29]: 680 nM
IC50 [30]: 90 nM

C=CC(=O)Nc1ccc(-n2c(NC(=O)c3cccc(C(F)(F)F)c3)nc3cc(C)ccc32)cc1
IC50 [5]: > 50000 nM
IC50 [7]: > 50000 nM
